Assay results from ChEMBL document CHEMBL4392839, “Syntheses and bioactivities of songorine derivatives as novel G protein-coupled receptor antagonists” (Bioorg Med Chem, 2019).

Tests used:
[1] = Antagonist activity at mouse GPCR by double antibody sandwich ELISA
Outline: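 Double-antibody sandwich ELISA measuring mouse GPCR content, with a GPCR standard. Sample was mixed with diluted standard (37 ℃, 10 min), added to antibody-coated wells, then HRP conjugate was added (37 ℃, 30 min), followed by chromogens A and B and stop solution. OD450 was read within 5 min. Tested at 10 ng/L, 1 ng/mL, 0.1 μg/mL and 10 μg/mL, 30% DMSO in well. Percent inhibition versus no-inhibitor control (100%) from three independent experiments; IC50 from absorbance.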

Mus musculus = organism: Mus musculus; test: Antagonist activity at mouse GPCR at 10 ng/L by double antibody sandwich ELISA relative to control

Compound	IC50 [1]	inhibition (Mus musculus)
C=C1C(=O)[C@]23C[C@H]1C(=O)C[C@H]2[C@@]12C(=O)CC[C@@]4(C)CN(CC)[C@H]1[C@@H]3C[C@H]42	> 10 nM	34.6%
C=C1[C@H]2C[C@@]3([C@@H]1OC(=O)COCC)[C@@H](CC2=O)[C@@]12[C@@H](OC(=O)COCC)CC[C@@]4(C)CN(CC)[C@H]1[C@@H]3C[C@H]42	5.91 nM	55%
C=C1C(=O)[C@]23C[C@H]1C(=O)C[C@H]2[C@@]12[C@@H]4[C@@H]3C[C@@H]1[C@@](C)(CC[C@@H]2O)CN4CC	9.99 nM	54.6%
C=C1[C@H]2C[C@@]3([C@@H]1O)[C@@H](C/C2=N/O)[C@@]12[C@@H]4[C@@H]3C[C@@H]1[C@@](C)(CC[C@@H]2O)CN4CC	0.55 nM	73.3%
C=C1[C@H]2C[C@@]3([C@@H]1OC(=O)CC)[C@@H](CC2=O)[C@@]12[C@@H](OC(=O)CC)CC[C@@]4(C)CN(CC)[C@H]1[C@@H]3C[C@H]42	0.59 nM	65.9%
C=C1[C@H]2C[C@@]3([C@@H]1OC(=O)CCC)[C@@H](CC2=O)[C@@]12[C@@H]4[C@@H]3C[C@@H]1[C@@](C)(CC[C@@H]2O)CN4CC	8.68 nM	49.8%
C=C1[C@H]2C[C@@]3([C@@H]1OC(=O)CCC)[C@@H](CC2=O)[C@@]12[C@@H](OC(=O)CCC)CC[C@@]4(C)CN(CC)[C@H]1[C@@H]3C[C@H]42	0.14 nM	77.4%
C=C1[C@H]2C[C@@]3([C@@H]1O)[C@@H](C[C@H]2O)[C@@]12[C@@H]4[C@@H]3C[C@@H]1[C@@](C)(CC[C@@H]2O)CN4CC	> 10 nM	46.3%
C=C1[C@H]2C[C@@]3([C@@H]1O)[C@@H](CC2=O)[C@@]12[C@@H]4[C@@H]3C[C@@H]1[C@@](C)(CC[C@@H]2O)CN4CC	3.21 nM	62.8%
C=C1[C@H]2C[C@@]3([C@@H]1OC(=O)CC)[C@@H](C/C2=N/OC(=O)CC)[C@@]12[C@@H]4[C@@H]3C[C@@H]1[C@@](C)(CC[C@@H]2O)CN4CC	3.65 nM	50.3%
C=C1[C@H]2C[C@@]3([C@@H]1OC(C)=O)[C@@H](CC2=O)[C@@]12[C@@H](OC(C)=O)CC[C@@]4(C)CN(CC)[C@H]1[C@@H]3C[C@H]42	0.51 nM	65.2%
C=C1[C@H]2C[C@@]3([C@@H]1O)[C@@H](C[C@@H]2O)[C@@]12[C@@H]4[C@@H]3C[C@@H]1[C@@](C)(CC[C@@H]2O)CN4CC	> 10 nM	39.4%
C=C1[C@H]2C[C@@]3([C@@H]1OC(=O)c1ccccc1)[C@@H](CC2=O)[C@@]12[C@@H]4[C@@H]3C[C@@H]1[C@@](C)(CC[C@@H]2O)CN4CC	4.5 nM	37.7%
C=C1[C@H]2C[C@@]3([C@@H]1O)[C@@H](C/C2=N/NS(=O)(=O)c1ccc(C)cc1)[C@@]12[C@@H]4[C@@H]3C[C@@H]1[C@@](C)(CC[C@@H]2O)CN4CC	> 10 nM	37.7%
C=C1[C@H]2C[C@@]3([C@@H]1OC(=O)/C=C/c1ccccc1)[C@@H](CC2=O)[C@@]12[C@@H]4[C@@H]3C[C@@H]1[C@@](C)(CC[C@@H]2O)CN4CC	0.29 nM	57.1%
C=C1[C@H]2C[C@@]3([C@@H]1OC(=O)COC)[C@@H](CC2=O)[C@@]12[C@@H](OC(=O)COC)CC[C@@]4(C)CN(CC)[C@H]1[C@@H]3C[C@H]42	0.08 nM	85.3%
CCN1C[C@]2(C)CC[C@H](O)[C@]34[C@@H]1[C@H](C[C@H]23)[C@@]12C[C@@H](C(=O)C[C@H]14)C(CO)(OC(=O)c1cccc(Cl)c1)[C@H]2O (stereo not given in full)	0.23 nM	68.7%
C=C1[C@H]2C[C@@]3([C@@H]1OC(=O)CC)[C@@H](C/C2=N/OC(=O)CC)[C@@]12[C@@H](OC(=O)CC)CC[C@@]4(C)CN(CC)[C@H]1[C@@H]3C[C@H]42	> 10 nM	36.4%
C=C1[C@H]2C[C@@]3([C@@H]1S)[C@@H](CC2=S)[C@@]12[C@@H]4[C@@H]3C[C@@H]1[C@@](C)(CC[C@@H]2S)CN4CC	> 10 nM	39.3%
C=C1[C@H]2C[C@@]3([C@@H]1OC(C)=O)[C@@H](CC2=O)[C@@]12[C@@H]4[C@@H]3C[C@@H]1[C@@](C)(CC[C@@H]2O)CN4CC	2.62 nM	48.6%
